According to ChEMBL document CHEMBL1240452, “Synthesis and toxicity towards normal and cancer cell lines of benzimidazolequinones containing fused aromatic rings and 2-aromatic ring substituents” (Eur J Med Chem, 2010):

What was measured:
Assay type in all cases: functional, cell-based
HeLa = assay: Cytotoxicity against human HeLa cells after 72 hrs by MTT assay
In short: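 HeLa (CCL-2) cervical cancer cells, maintained in DMEM with 10% heat-inactivated FBS, penicillin-streptomycin, 2 mM L-glutamine and non-essential amino acids, plated at 1000 cells/well. Aerobic 72 h exposure at 37 °C, then 3 h MTT; formazan taken up in DMSO, read at 550/690 nm. Viability as % DMSO-only value, ≥3 independent experiments; IC50 by nonlinear regression.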

[1] = Cytotoxicity against human GM00637 cells after 72 hrs by MTT assay; settings: GM00637, 72 h
In short: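 Normal human skin fibroblasts GM00637, seeded at 10,000 cells/well and exposed aerobically for 72 h at 37 °C. MTT added for a final 3 h; formazan crystals dissolved in DMSO; absorbance 550 nm with 690 nm reference. Viability relative to DMSO-only control, from at least three independent experiments; IC50 estimated by nonlinear regression of dose-response data.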

DU-145 = assay: Cytotoxicity against human DU145 cells after 72 hrs by MTT assay; settings: DU-145, 72 h
In short: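 DU145 prostate cancer cells, grown in RPMI-1640 with 10% heat-inactivated FBS, penicillin-streptomycin and 2 mM L-glutamine, seeded at 2000 cells/well. Treated aerobically for 72 h at 37 °C, then incubated 3 h with MTT. Formazan dissolved in DMSO; A550 read against 690 nm reference. Viability as % of DMSO-only wells, mean of ≥3 independent experiments; IC50 from nonlinear regression of dose-response curves.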

Row | SMILES | IC50 (HeLa) [nM] | IC50 [1] [nM] | IC50 (DU-145) [nM]
1 | CC1Cn2c(nc3c2C(=O)C=CC3=O)-c2ccccc21 (stereo not drawn) | 1490 | 1650 | 1090
2 | CC1Cn2c(nc3c2C(=O)C=CC3=O)-c2cccnc21 (stereo not drawn) | 1510 | 740 | 700
3 | CCn1c(-c2ccccc2)nc2c1C(=O)C=CC2=O | 180 | 150 | 70
4 | CCn1c(-c2cccnc2)nc2c1C(=O)C=CC2=O | 1500 | 480 | 1270
5 | CC1Cn2c(nc3c2C(=O)C=CC3=O)-c2ccc3ccccc3c21 (stereo not drawn) | 1170 | 2440 | 780
6 | CCn1c(-c2ccc3ccccc3c2)nc2c1C(=O)C=CC2=O | 70 | 40 | 60
7 | CC1Cn2c(nc3ccccc32)-c2ccc3ccccc3c21 (stereo not drawn) | > 10000 | > 10000 | –
8 | CO[C@@]12[C@H](COC(N)=O)C3=C(C(=O)C(C)=C(N)C3=O)N1C[C@@H]1N[C@@H]12 [MITOMYCIN] | 270 | 460 | 170
